Shown are actives, neighbours in structure and some others; about 3.5% of the full set was active somewhere.
FGF22 binding: binders of recombinant human FGF22 by thermal shift | Q9HCT0 | SYPRO orange fluorescence; percent of sucrose octasulfate shift, DMSO zero | activity (Tm shift, normalised), % at 9.99 µM | hit rate 1.5% among 340,000 | AID 651658;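 active means mean Tm shift, scaled 0 neutral to 100 positive control, at about 1.3% or above, every replicate too, limit read from the data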
rRNA inh HTS: inhibits bacterial ribosomal RNA function over humanized ribosomes | E. coli WT GFP vs humanized-ribosome RFP mutants, fluorescence, 24 h; active compounds read low; DMSO median 0, no signal -100 | GFP signal change (wild-type ribosome), % (no concentration beside the values) | hit rate 1.6% among 350,000 | AID 720706;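 active means significant combined selectivity score with lowered wild-type GFP, culture density cut under 30%, mutant RFP and density less affected; inactive means any of these conditions unmet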
Cneo AK release: Cryptococcus neoformans lysis via adenylate kinase release. C. neoformans lysis, adenylate kinase release luminescence, 4 h; normalised: neutral wells 0, clomiphene wells 100. lysis activity, % at 15 µM. hit rate 0.2% among 360,000. AID 651654;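 active means mean lysis activity across replicates of at least 80%, whatever share of replicates individually reach that level; inactive means mean lysis activity below 80%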
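Assay system: Cryptococcus neoformans yeast cells / Dosing: single-point compound dose / Timing: 4 h at 37 °C static, read 1 h later / Measured by: luminescence of released adenylate kinase using an AK detection reagent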
ERAP1 inh: ERAP1 (human) enzyme inhibition; Q9NZ08; recombinant ERAP1, Leu-AMC fluorescence, 60 min; inhibition, % at 10.7 µM; hit rate 0.15% among 340,000; AID 652197;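 active means mean replicate inhibition of at least 30%, or all replicates individually reaching that 30% level; inactive means mean below 30% and not every replicate reaching it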;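 further: 0% = neutral control wells and 100% = L-leucinethiol positive control wells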
Target sequence (Q9NZ08 whole entry, looked up): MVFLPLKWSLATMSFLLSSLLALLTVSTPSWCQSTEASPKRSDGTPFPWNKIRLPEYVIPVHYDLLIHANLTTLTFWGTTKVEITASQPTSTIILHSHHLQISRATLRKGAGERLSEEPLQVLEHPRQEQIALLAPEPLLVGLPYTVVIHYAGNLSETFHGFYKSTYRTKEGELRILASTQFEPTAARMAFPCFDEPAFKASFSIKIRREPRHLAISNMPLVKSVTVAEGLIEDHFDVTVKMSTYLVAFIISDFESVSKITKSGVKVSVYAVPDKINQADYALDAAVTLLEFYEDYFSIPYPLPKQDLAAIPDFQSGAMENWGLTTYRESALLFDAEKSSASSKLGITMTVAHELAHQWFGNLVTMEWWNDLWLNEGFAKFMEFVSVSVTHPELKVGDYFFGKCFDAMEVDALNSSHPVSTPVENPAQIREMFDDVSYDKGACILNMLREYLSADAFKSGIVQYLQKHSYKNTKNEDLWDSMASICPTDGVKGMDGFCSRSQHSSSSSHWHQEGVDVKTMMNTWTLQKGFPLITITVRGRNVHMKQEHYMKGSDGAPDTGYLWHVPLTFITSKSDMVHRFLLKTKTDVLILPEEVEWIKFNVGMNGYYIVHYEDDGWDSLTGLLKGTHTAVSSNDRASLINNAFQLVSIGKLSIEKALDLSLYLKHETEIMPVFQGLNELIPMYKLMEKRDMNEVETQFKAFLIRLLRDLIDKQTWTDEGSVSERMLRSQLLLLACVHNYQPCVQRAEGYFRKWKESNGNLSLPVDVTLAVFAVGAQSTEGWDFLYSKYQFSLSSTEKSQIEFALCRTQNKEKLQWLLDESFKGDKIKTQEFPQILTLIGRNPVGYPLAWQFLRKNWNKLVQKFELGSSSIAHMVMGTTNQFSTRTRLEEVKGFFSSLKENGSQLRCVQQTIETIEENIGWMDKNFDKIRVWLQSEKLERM
Env fusion inh: blocks HIV Env-driven cell-cell fusion; HeLa-JRFL Env/CEM21 cell fusion, luciferase; inhibition, % at 12.3 µM; hit rate 1.1% among 360,000;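 active means mean replicate inhibition score of at least 50 and every replicate individually at or above 50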;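 further: 0% = plate neutral controls and 100% = maraviroc near 300 nM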
PGC1a acetyl inh: PGC1a acetylation modulation, inhibitor mode | U2OS PGC1a acetylation, AlphaScreen anti-acetyl-lysine; with virally co-expressed GCN5 acetyltransferase | inhibition, % at 15.6 µM | hit rate 0.17% among 350,000 | AID 651687;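 active means every replicate shows inhibition of at least 40%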;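 further: 0% = neutral control wells and 100% = positive control wells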
Starred values were filed as active, the others as inactive; i = inactive; nt = not tested or not shown; [ ] = another dose, or the depositor's remark.

SMILES	FGF22 binding	rRNA inh HTS	Cneo AK release	ERAP1 inh	Env fusion inh	PGC1a acetyl inh
COc1ccc(/C=C/C(=O)Nc2cccc(S(=O)(=O)N3CCOCC3)c2)cc1OC	0	-4	-2	12	3	nt
Cc1ccccc1-c1cnc(C(O)c2ccc(Cl)c(F)c2)[nH]1 (stereo unspecified)	0	-51	4	6	14	7
C[C@H]1CCCCO[C@H](CN(C)C(=O)CCC(F)(F)F)[C@@H](C)CN([C@@H](C)CO)C(=O)c2cc(NC(=O)CCC(F)(F)F)ccc2O1	-1	1	47	-4	12[16.7 µM]	11
CCN(CC)C(=O)[C@H]1C[C@@H]2[C@H](C[C@@H](c3ccccc3)[C@H]1C)N(c1ccc(F)cc1)C(=O)N2C/C=C(\C)CCC=C(C)C	43	17	nt	1	8	nt
Cc1cc(NC(=O)CCC(=O)N(C2CC2)C2(C(=O)NC3CCCC3)CCC(C)CC2)no1 (stereo unspecified)	nt	nt	3	nt	100*	-12
COCCn1nnnc1CN(CCc1ccccc1)Cc1cc2cc(OC)ccc2[nH]c1=O	nt	nt	nt	nt	77*	15
O=C(Nc1cccc(C(=O)O)c1)/C(=C\C=C\c1ccccc1)NC(=O)c1ccccc1	1	-19*	nt	-50	-1	1
COc1ccc(CC(=O)NCc2ccccc2)cc1OC	0	13	3	-2	-29	-13
COc1ccc(S(=O)(=O)N2CCOCC2)cc1NC(=O)[C@@H]1CCCN1C(=O)c1cccs1	43*	7	nt	1	0	nt
C[C@@H]1CN([C@@H](C)CO)C(=O)Cc2cc(NC(=O)Nc3cccc4ccccc34)ccc2O[C@H]1CN(C)Cc1ccc(Cl)c(Cl)c1	0	0	-2	-1	17[16.7 µM]	5
O=C(COC(=O)C1CCN(S(=O)(=O)c2ccc(Cl)c(C(F)(F)F)c2)CC1)NCc1ccco1	0	6	nt	-1	-25	nt
CCc1ccc2c(c1)c(N=NC1=NC(=O)CS1)c(O)n2C	nt	nt	-2	nt	nt	nt
Cc1cccc(NC(=O)C2CCCCN2S(=O)(=O)c2ccccc2)c1C (stereo unspecified)	0	-11	0	-7	nt	-2
O=C(C1CC1)N1CC(=O)N2[C@H](CO)[C@@H](c3ccc(-c4ccccc4F)cc3)[C@H]2C1	nt	-2	nt	3	nt	4
COc1ccc2[nH]c3c(=O)n(Cc4ccc(C(=O)N5CCC(C(N)=O)CC5)cc4)c(=S)[nH]c3c2c1	43*	9	nt	1	12	-11
C=CC[C@H](CC(=O)N(CCO)Cc1ccccc1)C(=O)N[C@H](COC(=O)[C@@H](CC=C)CC(=O)OC(C)(C)C)Cc1c[nH]c2ccccc12	0	5	0	nt	64*	-4
CC(C)[C@H](NC(N)=O)C(=O)NCCc1ccc(Cl)cc1Cl	42	-3	nt	-2	9	nt
CCn1c(SCc2ccc(Cl)cc2)nc2nc3c(cc2c1=O)CCCC3	0	-22*	4	2	nt	nt
CN(C)CCCNC(=O)c1cc2sc3ccccc3c2s1	44*	9	nt	17	-3	nt
CCc1ccccc1NS(=O)(=O)c1cc(C)ccc1OC	nt	nt	-5	nt	nt	-25
Cc1cc(Nc2ccc(OC(F)F)cc2)cc(=O)n1-c1ccc(OC(F)F)cc1	0	-15	nt	2	-6	nt
Cc1cc(OCc2ccccc2)ccc1/C(O)=C1/C(=O)C(=O)N(Cc2cccnc2)C1c1ccncc1 (stereo unspecified)	0	-29*	nt	5	-9	-2
CCCC#Cc1ccc2c(c1)O[C@@H](CN(C)S(=O)(=O)c1cccc(F)c1)[C@@H](C)CN([C@@H](C)CO)S2(=O)=O	0	-3	-2	-1	60*[16.7 µM]	-11
C[C@H]1CN([C@@H](C)CO)S(=O)(=O)c2ccc(C#CC3(O)CCCC3)cc2O[C@@H]1CN(C)C	0	-1	2	9	-20[16.7 µM]	4
CC(C)Cn1c(SCC(=O)N2CCN(S(=O)(=O)c3ccccc3)CC2)nc2ccccc21	nt	-32*	1	1	-1	-1
SMILES	FGF22 binding	rRNA inh HTS	Cneo AK release	ERAP1 inh	Env fusion inh	PGC1a acetyl inh
C[C@H]1CN([C@@H](C)CO)C(=O)Cc2cc(N(C)C)ccc2O[C@H]1CN(C)CC1CC1	0	2	-3	0	59*[16.7 µM]	6
O=C1CCN(c2ccccc2)N1	0	-1	1	-2	-35	4
N#Cc1c(N)[nH]c(C(=O)c2ccccc2)c1-c1ccc(Cl)cc1	0	-44*	nt	nt	-107	nt
COc1ccc(OC)c(-n2c(Cn3c(-c4ccccn4)nc4ccccc43)n[nH]c2=S)c1	44*	8	-2	-2	7	nt
Cn1c(=O)n(C)c2cc([N+](=O)[O-])c(N3CCN(CCO)CC3)cc21	0	8	1	2	1	-22
COc1ccccc1-c1cccc(-c2nc(C(=O)Nc3nccs3)cc3c2[C@@H](CCO)N(C(=O)CC2CC2)C3)c1	0	-2	nt	45*	5	nt
CCCNC(=O)C[C@H]1CC[C@H]2[C@@H](COC[C@@H](O)CN2S(=O)(=O)c2ccc(Oc3ccccc3)cc2)O1	0	-2	90*	2	-1[16.7 µM]	-6
CN(Cc1nccn1C)C(=O)CC1C(=O)NCCN1Cc1ccccc1C(F)(F)F (stereo unspecified)	0	6	1	3	9	-2
O=C1[C@H](Cc2ccccc2)NCCCC[C@@H](c2ccco2)N1Cc1ccccc1	0	-3	3	nt	58*	7
O=C(c1ccc(F)cc1)N1CCOC(c2nc(-c3ccc(F)cc3)no2)C1 (stereo unspecified)	0	-25*	1	-3	-15	-1
Cc1cc(C)n(-c2n[nH]c(C)c2[N+](=O)[O-])n1	44*	5	nt	-2	-12	-1
CC(=O)Nc1nnc(SCC(=O)NC(C)(C)C)s1	0	9	nt	0	nt	nt
CCN1C(=O)[C@H]2[C@@H](c3ccc(-c4ccc(F)cc4)c(OC)c3)N3CCCC[C@@]3(C(=O)OC)[C@H]2C1=O	0	15	1	nt	11	-3
O=C(CCCC(=O)N(c1ccc2c(c1)OCCO2)C(C(=O)NC1CCCCC1)c1ccc(F)cc1)Nc1ccccn1 (stereo unspecified)	nt	nt	0	nt	69*	-6
O=C(C[C@H]1CC[C@H](NC(=O)Nc2ccc(C(F)(F)F)cc2)[C@H](CO)O1)NCc1cccc(F)c1	0	-8	91*	-3	-2[16.7 µM]	-1
Cn1ccnc1SCC(=O)c1ccc(O)cc1	0	7	-5	-3	-9	2
CC(C)CC(COCc1cccc(C(F)(F)F)c1)N1CCN(C(=O)c2cccc(C(F)(F)F)c2)CCC1=O (stereo unspecified)	-1	2	0	nt	67*	3
CCOc1cc(-c2nc3ccccc3s2)ccc1O	nt	-35*	6	-17	-30	0
COc1ccc(S(=O)(=O)Nc2ccc3c(c2)CC(=O)N([C@@H](C)CO)C[C@@H](C)[C@H](CN(C)Cc2ccc(C(F)(F)F)cc2)O3)cc1	-1	1	9	-1	73*[16.7 µM]	-9
CCN(CC)CCNC(=O)c1ccc(NC(=O)/C=C/c2ccc3ccccc3n2)cc1	1.6*	0	0	-4	16	nt

High-throughput results (PubChem)
